Experiments:
[1] = Growth inhibition of human KYSE-150 cells after 48 hrs by MTT assay; format: functional; details: KYSE-150, 48 h
How it was run: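 Cells were seeded at 5000/well in RPMI 1640 with 10% FBS and allowed to attach overnight, then exposed for 48 h at 37 °C in 5% CO2. MTT was added for 3 h, and the dye was solubilized in HCl–2-propanol and read at 560 nm (reference 750 nm).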

[2] = target: T1, Lysine-specific demethylase 7A (Homo sapiens, UniProt Q6ZMT4); experiment: Inhibition of KDM7A (unknown origin) using K27me2 peptide as substrate by MALDI assay
T1 sequence (Q6ZMT4 whole entry): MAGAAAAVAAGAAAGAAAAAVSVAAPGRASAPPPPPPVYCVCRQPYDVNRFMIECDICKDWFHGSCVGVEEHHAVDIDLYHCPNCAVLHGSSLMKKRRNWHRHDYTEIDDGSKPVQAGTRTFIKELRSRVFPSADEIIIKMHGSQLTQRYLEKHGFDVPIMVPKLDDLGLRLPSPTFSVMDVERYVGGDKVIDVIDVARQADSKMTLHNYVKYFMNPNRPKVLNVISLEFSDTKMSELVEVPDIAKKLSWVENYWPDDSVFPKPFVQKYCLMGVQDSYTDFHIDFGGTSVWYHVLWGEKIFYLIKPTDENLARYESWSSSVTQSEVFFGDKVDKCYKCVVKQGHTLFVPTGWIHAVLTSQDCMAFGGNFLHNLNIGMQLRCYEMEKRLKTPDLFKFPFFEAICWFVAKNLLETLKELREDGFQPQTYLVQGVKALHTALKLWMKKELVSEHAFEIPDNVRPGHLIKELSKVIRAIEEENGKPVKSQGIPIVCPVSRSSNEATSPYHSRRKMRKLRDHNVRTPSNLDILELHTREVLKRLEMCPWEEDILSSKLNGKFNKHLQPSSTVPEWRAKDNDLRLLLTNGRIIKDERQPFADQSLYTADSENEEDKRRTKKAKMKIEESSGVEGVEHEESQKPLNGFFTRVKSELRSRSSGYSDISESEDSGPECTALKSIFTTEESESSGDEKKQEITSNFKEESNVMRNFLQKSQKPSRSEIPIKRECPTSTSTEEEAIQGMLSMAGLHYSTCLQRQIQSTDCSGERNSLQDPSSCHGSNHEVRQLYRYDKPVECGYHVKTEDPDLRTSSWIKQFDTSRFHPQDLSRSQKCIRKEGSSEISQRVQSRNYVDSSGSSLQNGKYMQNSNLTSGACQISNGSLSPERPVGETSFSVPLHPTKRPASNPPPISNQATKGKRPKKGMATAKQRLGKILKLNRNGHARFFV

[3] = target: Lysine-specific demethylase 5A (Homo sapiens, UniProt P29375); experiment: Inhibition of KDM5A (unknown origin) using H3K4me3 peptide and 2-oxoglutarate as substrate after 1 hr by FDH-coupled assay
Sequence of Lysine-specific demethylase 5A (P29375 whole entry): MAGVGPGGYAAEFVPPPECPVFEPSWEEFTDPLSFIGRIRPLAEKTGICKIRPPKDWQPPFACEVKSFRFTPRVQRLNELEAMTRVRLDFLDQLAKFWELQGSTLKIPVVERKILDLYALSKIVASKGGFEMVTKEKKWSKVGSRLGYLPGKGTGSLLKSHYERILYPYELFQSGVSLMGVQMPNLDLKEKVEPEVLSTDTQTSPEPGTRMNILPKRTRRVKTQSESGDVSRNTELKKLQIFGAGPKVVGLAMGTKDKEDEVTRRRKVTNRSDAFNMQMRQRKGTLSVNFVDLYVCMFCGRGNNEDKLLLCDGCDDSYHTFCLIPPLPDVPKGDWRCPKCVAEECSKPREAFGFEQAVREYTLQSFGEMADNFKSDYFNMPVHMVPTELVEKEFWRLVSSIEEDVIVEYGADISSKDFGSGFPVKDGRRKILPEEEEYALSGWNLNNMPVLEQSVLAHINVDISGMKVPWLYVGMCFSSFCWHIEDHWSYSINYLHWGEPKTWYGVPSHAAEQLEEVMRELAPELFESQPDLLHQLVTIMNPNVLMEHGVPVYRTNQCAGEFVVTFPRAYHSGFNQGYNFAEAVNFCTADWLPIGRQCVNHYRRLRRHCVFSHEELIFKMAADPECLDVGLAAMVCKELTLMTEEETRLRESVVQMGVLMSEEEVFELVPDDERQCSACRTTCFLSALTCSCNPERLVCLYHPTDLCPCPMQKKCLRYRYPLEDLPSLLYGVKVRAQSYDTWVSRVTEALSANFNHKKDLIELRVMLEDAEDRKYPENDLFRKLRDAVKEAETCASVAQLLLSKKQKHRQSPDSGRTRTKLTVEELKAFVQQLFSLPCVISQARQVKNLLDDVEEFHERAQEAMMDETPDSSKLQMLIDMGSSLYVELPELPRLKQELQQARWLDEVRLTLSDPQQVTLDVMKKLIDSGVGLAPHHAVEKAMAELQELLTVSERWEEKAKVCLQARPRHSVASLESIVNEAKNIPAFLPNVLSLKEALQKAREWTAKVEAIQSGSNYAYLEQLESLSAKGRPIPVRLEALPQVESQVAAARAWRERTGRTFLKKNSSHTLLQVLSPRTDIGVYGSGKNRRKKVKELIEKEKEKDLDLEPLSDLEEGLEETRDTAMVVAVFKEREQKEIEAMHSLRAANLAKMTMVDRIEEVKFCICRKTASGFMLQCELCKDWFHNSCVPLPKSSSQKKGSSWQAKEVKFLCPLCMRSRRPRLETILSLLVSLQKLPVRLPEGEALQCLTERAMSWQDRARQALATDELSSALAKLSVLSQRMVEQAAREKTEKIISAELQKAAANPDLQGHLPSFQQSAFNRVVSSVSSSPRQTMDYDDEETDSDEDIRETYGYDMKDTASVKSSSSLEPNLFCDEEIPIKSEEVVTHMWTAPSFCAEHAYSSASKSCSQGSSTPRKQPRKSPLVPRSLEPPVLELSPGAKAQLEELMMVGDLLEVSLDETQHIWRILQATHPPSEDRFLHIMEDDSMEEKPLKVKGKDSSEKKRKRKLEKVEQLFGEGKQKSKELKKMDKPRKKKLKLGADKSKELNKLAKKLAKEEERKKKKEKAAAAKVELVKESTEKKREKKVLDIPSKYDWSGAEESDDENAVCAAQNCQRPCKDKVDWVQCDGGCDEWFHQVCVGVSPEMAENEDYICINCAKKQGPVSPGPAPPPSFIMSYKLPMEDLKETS
How it was run: (§1)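 Run as the FDH-coupled KDM4C format, with compounds in DMSO and activity relative to a DMSO control. KDM4A was used at 0.37 mg/mL final with H3K9me3 peptide. KDM5A was used at 0.64 mg/mL final with H3K4me3 peptide. Values are means of two experiments.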

[4] = target: T2, Lysine-specific demethylase 4A (Homo sapiens, UniProt O75164); experiment: Inhibition of KDM4A (unknown origin) using H3K9me3 peptide and 2-oxoglutarate as substrate after 1 hr by FDH-coupled assay; how it was run: as §1
T2 sequence (O75164 whole entry): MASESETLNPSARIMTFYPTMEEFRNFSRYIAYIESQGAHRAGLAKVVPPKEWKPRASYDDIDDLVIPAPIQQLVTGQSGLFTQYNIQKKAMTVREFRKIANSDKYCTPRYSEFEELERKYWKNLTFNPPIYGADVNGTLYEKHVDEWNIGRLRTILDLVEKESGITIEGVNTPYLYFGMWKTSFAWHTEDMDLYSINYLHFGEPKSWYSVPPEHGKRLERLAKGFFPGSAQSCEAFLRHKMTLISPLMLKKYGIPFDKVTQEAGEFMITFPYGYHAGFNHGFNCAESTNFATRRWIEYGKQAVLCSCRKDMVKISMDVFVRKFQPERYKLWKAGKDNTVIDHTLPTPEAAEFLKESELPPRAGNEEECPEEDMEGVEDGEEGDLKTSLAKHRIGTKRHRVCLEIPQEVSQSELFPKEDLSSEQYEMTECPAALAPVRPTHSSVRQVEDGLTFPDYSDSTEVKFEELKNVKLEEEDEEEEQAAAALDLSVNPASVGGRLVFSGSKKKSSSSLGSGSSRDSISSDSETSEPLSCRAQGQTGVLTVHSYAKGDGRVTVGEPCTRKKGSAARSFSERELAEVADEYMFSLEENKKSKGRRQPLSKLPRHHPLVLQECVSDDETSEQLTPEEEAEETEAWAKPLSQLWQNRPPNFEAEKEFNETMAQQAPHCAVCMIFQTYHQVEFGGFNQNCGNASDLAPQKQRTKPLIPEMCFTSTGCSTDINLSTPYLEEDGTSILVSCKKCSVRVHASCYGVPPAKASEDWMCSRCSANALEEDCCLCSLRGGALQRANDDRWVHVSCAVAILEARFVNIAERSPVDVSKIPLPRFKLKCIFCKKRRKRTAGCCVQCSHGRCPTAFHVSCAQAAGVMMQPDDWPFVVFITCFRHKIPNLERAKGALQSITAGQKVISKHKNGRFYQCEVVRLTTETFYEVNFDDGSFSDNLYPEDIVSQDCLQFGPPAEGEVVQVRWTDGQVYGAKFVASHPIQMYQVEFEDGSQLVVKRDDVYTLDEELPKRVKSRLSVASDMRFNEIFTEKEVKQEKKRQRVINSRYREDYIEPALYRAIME

[5] = target: Histone lysine demethylase PHF8 (Homo sapiens, UniProt Q9UPP1); experiment: Inhibition of KDM7B (unknown origin) using H3K4me3K9me2 and 2-oxoglutarate as substrate after 1 hr by matrix-assisted laser desorption ionization time of flight mass spectrometry
Sequence of Histone lysine demethylase PHF8 (Q9UPP1 whole entry): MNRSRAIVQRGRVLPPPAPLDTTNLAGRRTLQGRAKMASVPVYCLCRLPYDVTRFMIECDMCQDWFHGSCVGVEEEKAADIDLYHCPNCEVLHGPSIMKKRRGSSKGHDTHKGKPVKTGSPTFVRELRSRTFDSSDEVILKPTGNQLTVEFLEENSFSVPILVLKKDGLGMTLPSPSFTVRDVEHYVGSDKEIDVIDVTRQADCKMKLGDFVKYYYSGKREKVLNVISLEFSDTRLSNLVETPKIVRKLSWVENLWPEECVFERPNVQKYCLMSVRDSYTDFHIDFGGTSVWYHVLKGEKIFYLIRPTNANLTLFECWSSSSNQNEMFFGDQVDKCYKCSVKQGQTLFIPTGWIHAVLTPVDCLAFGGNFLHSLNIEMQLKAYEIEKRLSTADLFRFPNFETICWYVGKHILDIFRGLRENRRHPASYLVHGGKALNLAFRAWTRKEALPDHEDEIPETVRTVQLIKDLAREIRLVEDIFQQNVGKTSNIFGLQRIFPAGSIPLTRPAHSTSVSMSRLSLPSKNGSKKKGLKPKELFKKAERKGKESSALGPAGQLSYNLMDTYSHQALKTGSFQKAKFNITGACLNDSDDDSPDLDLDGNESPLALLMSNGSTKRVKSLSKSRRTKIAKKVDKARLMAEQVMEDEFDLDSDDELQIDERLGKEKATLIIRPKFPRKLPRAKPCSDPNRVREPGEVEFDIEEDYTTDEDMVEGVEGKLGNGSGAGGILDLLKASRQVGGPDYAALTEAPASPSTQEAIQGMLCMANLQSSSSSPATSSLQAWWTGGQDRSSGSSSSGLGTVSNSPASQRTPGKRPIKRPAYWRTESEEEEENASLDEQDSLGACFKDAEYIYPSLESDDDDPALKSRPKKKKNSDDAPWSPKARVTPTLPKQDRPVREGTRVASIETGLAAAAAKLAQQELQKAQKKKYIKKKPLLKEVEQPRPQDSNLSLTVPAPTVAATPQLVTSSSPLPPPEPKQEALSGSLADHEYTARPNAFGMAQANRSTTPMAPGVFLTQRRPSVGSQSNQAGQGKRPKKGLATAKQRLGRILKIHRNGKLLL
How it was run: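 Enzyme (0.5 mg/mL) was reacted with 5 μM H3K4me3K9me2 peptide, 0.5 mM 2-oxoglutarate, 20 μM Fe(II), 20 μM ZnCl2, 0.5 mM ascorbate, 150 mM KCl, glutathione and DTT in 10 mM Tris-HCl pH 8.0 for 1 h at 37 °C. Inhibition was calculated from the remaining H3K9me2, and IC50 was taken as the concentration halving H3K9me2 removal. Values are means of two experiments.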

IC50 [2] [µM] | IC50 [3] [µM] | IC50 [4] [µM] | IC50 [5] [µM] | SMILES | GI50 [1] [µM]
0.2 | 55 | > 120 | 1.2 | O=C(O)CCN(O)C(=O)CCCCCCCCC1CC1 | 16
1.6 | 13 | 0.8 | 19 | CN(C)CCCCCCCCC(=O)N(O)CCC(=O)O | > 470
